Results as given in ChEMBL document CHEMBL5303300, “EUbOPEN Chemogenomics Library - Multiplex” (2023).
“And” between values parts separate entries of the source, which are not always exact repeats. Equal entries are not always repeated.

Assays:
Fibroblast = experiment: Multiplex assay against human fibroblast; assay type: toxicity, cell-based; conditions: number of replicates 2
Method in brief: (§1)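 Live cells were stained at seeding with Hoechst33342, BioTracker Green Microtubule Cytoskeleton Dye, MitoTracker Red and Annexin V Alexa Fluor 680. Following compound addition, they were imaged on a CQ1 microscope at 37°C and 5% CO2 and gated by CellPathfinder machine learning into Hoechst high-intensity objects or normal cells, with normal cells split into healthy, pyknosed or fragmented nuclei and pyknosed cells into mitotic or apoptotic. Tubulin, mitochondrial-mass and membrane-permeability phenotypes are per cents of healthy-nucleus cells.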

U2OS = experiment: Multiplex assay against U2OS; assay type: toxicity, cell-based; conditions: human, number of replicates 2; method in brief: as §1
[1] = 24 h, 1 µM, compound concentration 1 uM
[2] = 24 h, 10 µM, compound concentration 10 uM
[3] = 48 h, 1 µM, compound concentration 1 uM
[4] = 48 h, 10 µM, compound concentration 10 uM
[5] = 12 h, 1 µM, compound concentration 1 uM
[6] = 12 h, 10 µM, compound concentration 10 uM

With `Br.Oc1cc2c(cc1O)C(c1ccccc1)CNCC2` (configuration not stated) the “Population Mitochondria Different-Phenotype (%)” value (Fibroblast; [1]) was 0%, the “Population Mitotic Cells (%)” value (Fibroblast; [1]) was 68% and 33% and the “Population Normal (%)” value (Fibroblast; [1]) was 100%. The “Population Pyknosed Nuclei (%)” value (Fibroblast; [1]) was 11% and 6%, the “Population Tubulin-Different-Phenotype (%)” value (Fibroblast; [1]) was 6% and 2% and the “Total Cell Count” value (Fibroblast; [1]) was 187 and 183. The “Population Apoptotic (%)” value (Fibroblast; [2]) was 80% and 50%, the “Population Fragmented Nuclei (%)” value (Fibroblast; [2]) was 12% and 13% and the “Population Healthy Nuclei (%)” value (Fibroblast; [2]) was 84% and 79%. The “Population Hoechst High Intensity Objects (%)” value (Fibroblast; [2]) was 0%, the “Population Membrane Permeable-Phenotype (%)” value (Fibroblast; [2]) was 1% and the “Population Mitochondria Different-Phenotype (%)” value (Fibroblast; [2]) was 0% and 1%. The “Population Mitotic Cells (%)” value (Fibroblast; [2]) was 20% and 50%, the “Population Normal (%)” value (Fibroblast; [2]) was 100% and the “Population Pyknosed Nuclei (%)” value (Fibroblast; [2]) was 3% and 7%. The “Population Tubulin-Different-Phenotype (%)” value (Fibroblast; [2]) was 9% and 13%, the “Total Cell Count” value (Fibroblast; [2]) was 140 and 169 and the “Population Apoptotic (%)” value (Fibroblast; [3]) was 90% and 54%. The “Population Fragmented Nuclei (%)” value (Fibroblast; [3]) was 18% and 14%, the “Population Healthy Nuclei (%)” value (Fibroblast; [3]) was 75% and 79% and the “Population Hoechst High Intensity Objects (%)” value (Fibroblast; [3]) was 0%. The “Population Membrane Permeable-Phenotype (%)” value (Fibroblast; [3]) was 2%, the “Population Mitochondria Different-Phenotype (%)” value (Fibroblast; [3]) was 0% and the “Population Normal (%)” value (Fibroblast; [3]) was 100%. For the same molecule, the “Population Pyknosed Nuclei (%)” value (Fibroblast; [3]) was 5%, the “Population Tubulin-Different-Phenotype (%)” value (Fibroblast; [3]) was 4% and 3% and the “Total Cell Count” value (Fibroblast; [3]) was 175 and 194. The “Population Apoptotic (%)” value (Fibroblast; [4]) was 25% and 42%, the “Population Fragmented Nuclei (%)” value (Fibroblast; [4]) was 19% and 17% and the “Population Healthy Nuclei (%)” value (Fibroblast; [4]) was 77% and 78%. The “Population Hoechst High Intensity Objects (%)” value (Fibroblast; [4]) was 0%, the “Population Membrane Permeable-Phenotype (%)” value (Fibroblast; [4]) was 0% and 1% and the “Population Mitochondria Different-Phenotype (%)” value (Fibroblast; [4]) was 0%. For the same molecule, the “Population Mitotic Cells (%)” value (Fibroblast; [4]) was 75% and 57%, the “Population Normal (%)” value (Fibroblast; [4]) was 100% and the “Population Pyknosed Nuclei (%)” value (Fibroblast; [4]) was 2% and 3%. The “Population Tubulin-Different-Phenotype (%)” value (Fibroblast; [4]) was 10% and 9%, the “Total Cell Count” value (Fibroblast; [4]) was 163 and 182 and the “Population Fragmented Nuclei (%)” value (U2OS; [5]) was 14% and 5%. The “Population Healthy Nuclei (%)” value (U2OS; [5]) was 80% and 82%, the “Population Hoechst High Intensity Objects (%)” value (U2OS; [5]) was 0% and the “Population Membrane Permeable-Phenotype (%)” value (U2OS; [5]) was 2% and 1%. For the same molecule, the “Population Mitochondria Different-Phenotype (%)” value (U2OS; [5]) was 0%, the “Population Mitotic Cells (%)” value (U2OS; [5]) was 100% and 50% and the “Population Normal (%)” value (U2OS; [5]) was 100%. The “Population Pyknosed Nuclei (%)” value (U2OS; [5]) was 6% and 11%, the “Population Tubulin-Different-Phenotype (%)” value (U2OS; [5]) was 67% and 89% and the “Population Apoptotic (%)” value (U2OS; [6]) was 57% and 30%. For the same molecule, the “Population Healthy Nuclei (%)” value (U2OS; [6]) was 33% and 85%, the “Population Hoechst High Intensity Objects (%)” value (U2OS; [6]) was 0% and the “Population Membrane Permeable-Phenotype (%)” value (U2OS; [6]) was 0% and 1%. For the same molecule, the “Population Mitochondria Different-Phenotype (%)” value (U2OS; [6]) was 0% and 1%, the “Population Mitotic Cells (%)” value (U2OS; [6]) was 42% and 69% and the “Population Normal (%)” value (U2OS; [6]) was 100%. The “Population Tubulin-Different-Phenotype (%)” value (U2OS; [6]) was 50% and 75%, the “Population Apoptotic (%)” value (U2OS; [1]) was 50% and 61% and the “Population Fragmented Nuclei (%)” value (U2OS; [1]) was 8% and 5%. For the same molecule, the “Population Healthy Nuclei (%)” value (U2OS; [1]) was 83% and 82%, the “Population Hoechst High Intensity Objects (%)” value (U2OS; [1]) was 2% and 0% and the “Population Membrane Permeable-Phenotype (%)” value (U2OS; [1]) was 2% and 0%. The “Population Mitochondria Different-Phenotype (%)” value (U2OS; [1]) was 2% and 0%, the “Population Mitotic Cells (%)” value (U2OS; [1]) was 50% and 38% and the “Population Normal (%)” value (U2OS; [1]) was 97% and 100%. For the same molecule, the “Population Pyknosed Nuclei (%)” value (U2OS; [1]) was 8% and 11%, the “Population Tubulin-Different-Phenotype (%)” value (U2OS; [1]) was 67% and 91% and the “Population Apoptotic (%)” value (U2OS; [2]) was 50% and 44%. For the same molecule, the “Population Healthy Nuclei (%)” value (U2OS; [2]) was 58% and 88%, the “Population Hoechst High Intensity Objects (%)” value (U2OS; [2]) was 0% and the “Population Membrane Permeable-Phenotype (%)” value (U2OS; [2]) was 10% and 0%. For the same molecule, the “Population Mitochondria Different-Phenotype (%)” value (U2OS; [2]) was 10% and 0%, the “Population Mitotic Cells (%)” value (U2OS; [2]) was 50% and 55% and the “Population Normal (%)” value (U2OS; [2]) was 100%. The “Population Pyknosed Nuclei (%)” value (U2OS; [2]) was 23% and 8%, the “Population Tubulin-Different-Phenotype (%)” value (U2OS; [2]) was 80% and 83% and the “Population Apoptotic (%)” value (U2OS; [3]) was 37% and 53%. For the same molecule, the “Population Fragmented Nuclei (%)” value (U2OS; [3]) was 13% and 3%, the “Population Healthy Nuclei (%)” value (U2OS; [3]) was 78% and 89% and the “Population Hoechst High Intensity Objects (%)” value (U2OS; [3]) was 0%. The “Population Membrane Permeable-Phenotype (%)” value (U2OS; [3]) was 5% and 0%, the “Population Mitochondria Different-Phenotype (%)” value (U2OS; [3]) was 2% and 0% and the “Population Mitotic Cells (%)” value (U2OS; [3]) was 62% and 46%. The “Population Normal (%)” value (U2OS; [3]) was 100% and 99%, the “Population Pyknosed Nuclei (%)” value (U2OS; [3]) was 8% and 7% and the “Population Tubulin-Different-Phenotype (%)” value (U2OS; [3]) was 64% and 99%. For the same molecule, the “Population Apoptotic (%)” value (U2OS; [4]) was 44% and 64%, the “Population Healthy Nuclei (%)” value (U2OS; [4]) was 54% and 90% and the “Population Hoechst High Intensity Objects (%)” value (U2OS; [4]) was 0%. For the same molecule, the “Population Membrane Permeable-Phenotype (%)” value (U2OS; [4]) was 10% and 0%, the “Population Mitochondria Different-Phenotype (%)” value (U2OS; [4]) was 10% and 0% and the “Population Mitotic Cells (%)” value (U2OS; [4]) was 55% and 35%. The “Population Normal (%)” value (U2OS; [4]) was 100% and the “Population Tubulin-Different-Phenotype (%)” value (U2OS; [4]) was 84% and 93%.
